Measurements published in PMC7059760 (ACS applied materials & interfaces, 2019).
≈ marks a conversion by molar mass, not a printed value. Read-outs that look alike come from different tables or passages of the source.

What was measured:
antibenzothiostrobin mAb [1] = conditions: noncompetitive FIA, synthetic peptide FITC-Ahx-CPDIWPTAWC; cited from earlier work
antibenzothiostrobin mAb [2] = conditions: competitive FIA, synthetic peptide FITC-Ahx-CSGLAEFMSC; cited from earlier work
antibenzothiostrobin mAb [3] = conditions: ic-ELISA; cited from earlier work
antibenzothiostrobin mAb [4] = conditions: competitive phage ELISA; cited from earlier work
antibenzothiostrobin mAb [5] = conditions: noncompetitive phage ELISA; cited from earlier work
[6] = system: antibenzothiostrobin mAb 4E8; parameters: species or system murine; conditions: ITC; ratio of binding constants versus monomer
How it was run: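 Isothermal titration calorimetry at 25 °C. All samples were diluted in 10 mM BB and degassed. The mAb was in the cell, with water in the reference cell and buffer titrated as control. Peptide in the syringe was 260 μM (monomer), 150 μM (dimer) or 50 μM (tetramer). Run used 20 injections, 60 s initial delay and 1000 rpm stirring. N, K, ΔH and ΔS were obtained from a one-site fit, with a c value checked for quality.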

antibenzothiostrobin mAb [7] = test: Inner filter effect immunoassay; type: binding, murine; conditions: ratio of SC50 values; analyte benzothiostrobin
How it was run: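 Homogeneous competitive format. The UCNP probe was NaYF4:Yb,Er, amine-silica coated and glutaraldehyde-coupled to the monomer, dimer or tetramer peptidomimetic, and the absorber was mAb-conjugated gold nanoflowers. Standard and both probes were mixed in BB for 1 h at 37 °C with gentle shaking. Emission at 657 nm was read under 980 nm laser excitation. ΔI (I−I0) was plotted against log analyte concentration, and SC50 was taken as 50% signal saturation.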

Molecule	SC50 (antibenzothiostrobin mAb [1]) [ng/mL]	IC50 (antibenzothiostrobin mAb [2]) [ng/mL]	IC50 (antibenzothiostrobin mAb [3]) [ng/mL]	IC50 (antibenzothiostrobin mAb [4]) [ng/mL]	SC50 (antibenzothiostrobin mAb [5]) [ng/mL]	fold higher affinity for mAb compared to monomer [6] [fold]	improvement of IFE-IA sensitivity compared to dimer (antibenzothiostrobin mAb [7]) [fold]	improvement of IFE-IA sensitivity compared to monomer (antibenzothiostrobin mAb [7])
CO/C=C(/C(=O)OC)c1ccccc1CSc1nc2ccccc2s1 [benzothiostrobin]	93.4	16.8 (≈ 0.0452 µM)	7.55 (≈ 0.0203 µM)	0.94 (≈ 0.00253 µM)	2.27			
((Ac-CSGLAEFMSC)2K)2KK (bicyclic or more) [tetramer]						13.6	~3	approximately 6 fold
(Ac-CSGLAEFMSC)2KK (bicyclic or more) [dimer]						1.87		
